According to ChEMBL document CHEMBL4732167, “Structure based design, synthesis, and biological evaluation of imidazole derivatives targeting dihydropteroate synthase enzyme” (Bioorg Med Chem Lett, 2021):
Values after ≈ are worked out from the molar mass of the structure shown.

Legend:
[1] = test system: Streptococcus pyogenes; assay: Antibacterial activity against Streptococcus pyogenes MTCC 442 assessed as bacterial growth inhibition; format: functional
[2] = test system: Staphylococcus aureus; assay: Antibacterial activity against Staphylococcus aureus MTCC 96 assessed as bacterial growth inhibition; format: functional
[3] = test system: Escherichia coli; assay: Antibacterial activity against Escherichia coli MTCC 443 assessed as bacterial growth inhibition; format: functional
[4] = test system: Pseudomonas aeruginosa; assay: Antibacterial activity against Pseudomonas aeruginosa MTCC 1688 assessed as bacterial growth inhibition; format: functional
[5] = Antioxidant activity assessed as DPPH radical scavenging activity at 100 ug/ml (reference value: 22 to 40.2 %); format: functional; conditions: dose 100.0 µg/ml
Summary of the method: (§1)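 DPPH radical scavenging was measured at 0, 25, 50, 75 and 100 µg/ml of each compound. Ascorbic acid was the reference.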

[6] = test system: Bacteria; assay: Antibacterial activity against ESBL-producing bacteria assessed as bacterial growth inhibition; format: functional
Summary of the method: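 Values are minimum inhibitory concentrations (MIC) in µg/mL, determined at an outside microbiology laboratory.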

[7] = Antioxidant activity assessed as DPPH radical scavenging activity at 25 ug/ml (reference value: 22 to 40.2 %); format: functional; conditions: dose 25.0 µg/ml; summary of the method: as §1
[8] = test system: Staphylococcus aureus; assay: Antibacterial activity against methicillin-resistant Staphylococcus aureus assessed as inhibition of bacterial growth; format: functional
Summary of the method: (§2)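 Growth inhibition of the drug-resistant strain was read out as the minimum inhibitory concentration (MIC), reported in µg/mL. The same protocol was also run on an ESBL strain.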

[9] = Antioxidant activity assessed as DPPH radical scavenging activity at 50 ug/ml (reference value: 22 to 40.2 %); format: functional; conditions: dose 50.0 µg/ml; summary of the method: as §1
[10] = Antioxidant activity assessed as hydrogen peroxide radical scavenging activity at 100 ug/ml (reference value: 23.6 to 43.1 %); format: functional; conditions: dose 100.0 µg/ml
Summary of the method: (§3)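 Hydrogen peroxide scavenging was measured across a compound series of 0, 25, 50, 75 and 100 µg/ml.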

[11] = Antioxidant activity assessed as nitric oxide radical scavenging activity at 100 ug/ml (reference value: 25.8 to 41.6 %); format: functional; conditions: dose 100.0 µg/ml
Summary of the method: (§4)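 Nitric oxide radical scavenging was tested at 0, 25, 50, 75 and 100 µg/ml of compound.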

[12] = test system: Mycobacterium tuberculosis; assay: Antibacterial activity against Mycobacterium tuberculosis H37Rv assessed as bacterial growth inhibition; format: functional
[13] = test system: Enterococcus; assay: Antibacterial activity against vancomycin-resistant Enterococcus assessed as inhibition of bacterial growth; format: functional; summary of the method: as §2
[14] = Antioxidant activity assessed as nitric oxide radical scavenging activity at 75 ug/ml (reference value: 25.8 to 41.6 %); format: functional; conditions: dose 75.0 µg/ml; summary of the method: as §4
[15] = test system: Candida albicans; assay: Antifungal activity against Candida albicans MTCC 227 assessed as fungal growth inhibition; format: functional
[16] = Antioxidant activity assessed as hydrogen peroxide radical scavenging activity at 50 ug/ml (reference value: 23.6 to 43.1 %); format: functional; conditions: dose 50.0 µg/ml; summary of the method: as §3
[17] = Antioxidant activity assessed as nitric oxide radical scavenging activity at 50 ug/ml (reference value: 25.8 to 41.6 %); format: functional; conditions: dose 50.0 µg/ml; summary of the method: as §4
[18] = Antioxidant activity assessed as hydrogen peroxide radical scavenging activity at 75 ug/ml (reference value: 23.6 to 43.1 %); format: functional; conditions: dose 75.0 µg/ml; summary of the method: as §3
[19] = Antioxidant activity assessed as DPPH radical scavenging activity at 75 ug/ml (reference value: 22 to 40.2 %); format: functional; conditions: dose 75.0 µg/ml; summary of the method: as §1
[20] = test system: Aspergillus niger; assay: Antifungal activity against Aspergillus niger MTCC 282 assessed as fungal growth inhibition; format: functional
[21] = test system: Plasmodium falciparum; assay: Antimalarial activity against Plasmodium falciparum assessed as parasite growth inhibition; format: functional, organism-based
[22] = Antioxidant activity assessed as hydrogen peroxide radical scavenging activity at 25 ug/ml (reference value: 23.6 to 43.1 %); format: functional; conditions: dose 25.0 µg/ml; summary of the method: as §3
[23] = test system: Aspergillus clavatus; assay: Antifungal activity against Aspergillus clavatus MTCC 1323 assessed as fungal growth inhibition; format: functional
[24] = Antioxidant activity assessed as nitric oxide radical scavenging activity at 25 ug/ml (reference value: 25.8 to 41.6 %); format: functional; conditions: dose 25.0 µg/ml; summary of the method: as §4

Molecule | MIC [1] [µg/mL] | MIC [2] [µg/mL] | MIC [3] [µg/mL] | MIC [4] [µg/mL] | Activity [5] [%] | MIC [6] [µg/mL] | Activity [7] [%] | MIC [8] [µg/mL] | Activity [9] [%] | Activity [10] [%] | Activity [11] [%] | MIC [12] [µg/mL] | MIC [13] [µg/mL] | Activity [14] [%] | MFC [15] [µg/mL] | Activity [16] [%] | Activity [17] [%] | MFC [20] [µg/mL] | IC50 [21] [µg/mL] | MFC [23] [µg/mL] | other results
CC1(C)S[C@@H]2[C@H](NC(=O)[C@H](N)c3ccccc3)C(=O)N2[C@H]1C(=O)O [AMPICILLIN] | 100 (≈ 286 µM) | 250 (≈ 715 µM) | 100 (≈ 286 µM) | 100 (≈ 286 µM) | – | – | – | – | – | – | – | – | – | – | – | – | – | – | – | – | –
CC(=O)c1c(C)nc(SCC(=O)Nc2ccc(OCc3ccc(Cl)cc3)cc2)n1-c1ccccc1 | 62.5 (≈ 124 µM) | 250 (≈ 494 µM) | 100 (≈ 198 µM) | 25 (≈ 49.4 µM) | 84.7 | 125 (≈ 247 µM) | 52.1 | 100 (≈ 198 µM) | 68.2 | 79.6 | 88.4 | 12.5 (≈ 24.7 µM) | 100 (≈ 198 µM) | 76.9 | > 1000 | 59.4 | 61.4 | 500 (≈ 988 µM) | 1.45 (≈ 2.87 µM) | 500 (≈ 988 µM) | Activity [18]: 67.3%; Activity [19]: 76%; Activity [22]: 42.6%; Activity [24]: 49.5%
NYSTATIN | – | – | – | – | – | – | – | – | – | – | – | – | – | – | 100 | – | – | 100 | – | 100 | –
CC(=O)c1c(C)nc(SCC(=O)Nc2ccc(OCc3ccc(F)cc3)cc2)n1-c1ccc(Cl)cc1 | 100 (≈ 191 µM) | 100 (≈ 191 µM) | 50 (≈ 95.4 µM) | 25 (≈ 47.7 µM) | 91 | 62.5 (≈ 119 µM) | 42.9 | 125 (≈ 239 µM) | 58.6 | 88.1 | 89.5 | 62.5 (≈ 119 µM) | 62.5 (≈ 119 µM) | 84.3 | 1000 (≈ 1910 µM) | 68.4 | 58.3 | 1000 (≈ 1910 µM) | 0.73 (≈ 1.39 µM) | 1000 (≈ 1910 µM) | Activity [18]: 74.5%; Activity [19]: 67%; Activity [22]: 51%; Activity [24]: 50.8%
CC(=O)c1c(C)nc(SCC(=O)Nc2ccc(OCc3ccccc3)cc2)n1-c1ccccc1 | 125 (≈ 265 µM) | 25 (≈ 53 µM) | 125 (≈ 265 µM) | 50 (≈ 106 µM) | 84.3 | 250 (≈ 530 µM) | 36.4 | 100 (≈ 212 µM) | 48.6 | 81.9 | 87.4 | 500 (≈ 1060 µM) | 500 (≈ 1060 µM) | 80.3 | 500 (≈ 1060 µM) | 58 | 64.2 | 1000 (≈ 2120 µM) | 0.93 (≈ 1.97 µM) | 1000 (≈ 2120 µM) | Activity [18]: 69.4%; Activity [19]: 60%; Activity [22]: 43.8%; Activity [24]: 48.3%
C=C[C@H]1CN2CC[C@H]1C[C@H]2[C@H](O)c1ccnc2ccc(OC)cc12 [QUININE] | – | – | – | – | – | – | – | – | – | – | – | – | – | – | – | – | – | – | 0.268 (≈ 0.826 µM) | – | –
COC1=CC(=O)C[C@@H](C)[C@]12Oc1c(Cl)c(OC)cc(OC)c1C2=O [GRISEOFULVIN] | – | – | – | – | – | – | – | – | – | – | – | – | – | – | 500 (≈ 1420 µM) | – | – | 100 (≈ 283 µM) | – | 100 (≈ 283 µM) | –
O=C(O)c1cn(C2CC2)c2cc(N3CCNCC3)c(F)cc2c1=O [CIPROFLOXACIN] | 50 (≈ 151 µM) | 50 (≈ 151 µM) | 25 (≈ 75.4 µM) | – | – | – | – | – | – | – | – | – | – | – | – | – | – | – | – | – | –
O=C(N[C@H](CO)[C@H](O)c1ccc([N+](=O)[O-])cc1)C(Cl)Cl [CHLORAMPHENICOL] | 50 (≈ 155 µM) | 50 (≈ 155 µM) | 50 (≈ 155 µM) | 50 (≈ 155 µM) | – | – | – | – | – | – | – | – | – | – | – | – | – | – | – | – | –
